From the RNAGym collection of RNA variant scans (doi:10.1126/science.aae0568)
This sample holds only a part of the variants without activity.

B1: tRNA (parent)
chain: GUUCCGUUGGCGUAAUGGUAACGCGUCUCCCUCCUAAGGAGAAGACUGCGGGUUCGAGUCCCGUACGGAACG

Variants of: B1
Test: yeast fitness relative to wild type (ratio to wild type); higher = fitter; tRNA-Arg(CCU), competitive growth, 37 C, YPD
Procedure, shortened: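 Variants of the tRNA-Arg(CCU) gene were chemically synthesised with a 3% per-site mutation rate across 69 sites and placed at the native genomic locus in Saccharomyces cerevisiae. Six parallel replicates of the pooled strains were competed in YPD at 37°C for 24 hours, and gene amplicons from the start and end populations were read by 100-nucleotide paired-end sequencing. Darwinian fitness relative to wild type was derived from changes in genotype frequencies. Genotypes required ≥ 100 starting reads, and estimates < 0.5 were set to 0.5.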
Variant C33G G68A has a yeast fitness of 0.671. In the case of C30A U32G, the yeast fitness is reported as 0.624. Work on A14G G41A yielded a yeast fitness of 0.981. C11A C31U A65U showed a yeast fitness of no more than 0.5. Work on G6C A43U C61G C62A yielded a yeast fitness of 0.618. Work on C11G G68A A69G yielded a yeast fitness of no more than 0.5. Work on U3C U7A G44C C61U C62U G63C U64A C66U A69G yielded a yeast fitness of no more than 0.5. G9A G38A gave a yeast fitness of 0.976. Variant A36G G38C G52C A57U has a yeast fitness of no more than 0.5. With G10A G17A A36G A40C A57C C62A the yeast fitness was no more than 0.5. In the case of G12A G17A A21C C29U, the yeast fitness is reported as no more than 0.5. Variant U7G A20C has a yeast fitness of 0.651. G9C U16G A37C showed a yeast fitness of 0.735. With G50A G56A C62G A70U the yeast fitness was no more than 0.5. C11A A37U showed a yeast fitness of 0.587. Variant A43U C55A G68C A69U has a yeast fitness of no more than 0.5. For G6A A14U C33G, the yeast fitness was no more than 0.5. With C11G C30G C31G U32A the yeast fitness was no more than 0.5. For U3A U13C C29A A43G, the yeast fitness was no more than 0.5. In the case of G12A G67A, the yeast fitness is reported as 0.857. For C34U G68U A69C, the yeast fitness was no more than 0.5. Variant G9A C24G C34G C61U has a yeast fitness of no more than 0.5. For U16A C33G G58A G68C, the yeast fitness was no more than 0.5. For C60A, the yeast fitness was 0.613. U3C U13A C31U G41A C61G gave a yeast fitness of no more than 0.5. Variant U2A G12C C29U C33G has a yeast fitness of no more than 0.5. For C5U U16G A57G C62G C66U, the yeast fitness was no more than 0.5. In the case of U2A C31G U32G, the yeast fitness is reported as 0.526. In the case of G25C C29A G52A G67A, the yeast fitness is reported as no more than 0.5. A42U G52C A70G gave a yeast fitness of 0.521. C4A G48A C61U gave a yeast fitness of 0.661. For A20C C46U, the yeast fitness was 1.13. Variant A20G G23A U26G has a yeast fitness of no more than 0.5. Variant G6A G9C U19C C24U U54C has a yeast fitness of no more than 0.5. For U16C G51C C55G C62A, the yeast fitness was no more than 0.5. With C11U A42U A43G C61A the yeast fitness was no more than 0.5. Work on C4A C31A A45U yielded a yeast fitness of no more than 0.5. Work on U7G C66A yielded a yeast fitness of 0.573. With U13A C24U U59C the yeast fitness was 0.55. C24G A37C C49U A69U gave a yeast fitness of 0.545. G6A C11U A70C gave a yeast fitness of 0.578. A20U A45U C62A A70C gave a yeast fitness of 0.505. In the case of C30U A36U, the yeast fitness is reported as 0.57. G25C C62A showed a yeast fitness of 0.845. Work on U2C G23C yielded a yeast fitness of 0.651. A57C C66A showed a yeast fitness of 0.624. With A15C U16C C27U C31G A69C the yeast fitness was no more than 0.5. Work on C4A G23A C31G A40C yielded a yeast fitness of 0.52. With G10C G12A A15G A69C the yeast fitness was no more than 0.5. Work on C49U A57U G67C yielded a yeast fitness of no more than 0.5. Work on C24U C46U yielded a yeast fitness of 0.983. A20U C34G G48C U59C C61U gave a yeast fitness of 0.791. Work on C4U U59C A69C yielded a yeast fitness of 0.772. Variant U2A U3G G18A A20C C49U C55U has a yeast fitness of no more than 0.5. Variant A21C C31A A65C has a yeast fitness of no more than 0.5. A15C C49A gave a yeast fitness of 0.637. With C5A U47A C55A G68A the yeast fitness was no more than 0.5. In the case of C11U A36G C60G A70C, the yeast fitness is reported as no more than 0.5. C30U A36C G67U showed a yeast fitness of 0.639. Work on C5U U7C C30G A42C G52A C55U C66U yielded a yeast fitness of no more than 0.5. C11U A15C C29U A37G A69U gave a yeast fitness of no more than 0.5. In the case of C4G C11U C49U, the yeast fitness is reported as 0.562. Variant G6A C30U C49A has a yeast fitness of no more than 0.5. For G10C G48A, the yeast fitness was 0.851. For G41A C61G C66U, the yeast fitness was no more than 0.5. G18A C34A A37U showed a yeast fitness of no more than 0.5. With A40C G52C the yeast fitness was 0.685. G12U A36G G63A A69U gave a yeast fitness of 0.604. G12A A20C A69U showed a yeast fitness of 0.811. With G17A A20G A57C the yeast fitness was 0.558. In the case of C5A C22U U53C U59G C61G C62U, the yeast fitness is reported as no more than 0.5. With G9A C34U U59C A65C A69G the yeast fitness was no more than 0.5. For C4U A14U A36U, the yeast fitness was 0.545. Variant C33G A43C C62A G67C has a yeast fitness of 0.743. Work on G6A C11U U13C A43G G67U yielded a yeast fitness of no more than 0.5. Work on C5A G12A G18A A69C yielded a yeast fitness of no more than 0.5. Variant C5G U8G A14G A43C G48A has a yeast fitness of 0.544. Work on C22G C30A yielded a yeast fitness of 0.65. C24G C27U G51C U64A gave a yeast fitness of no more than 0.5. G9A G12C C31A C33G A45G G67U showed a yeast fitness of no more than 0.5. Variant U3G C5U U26A G38A C55A C66U has a yeast fitness of 0.568. Work on C4G G67A A69C yielded a yeast fitness of no more than 0.5. A43C G51A gave a yeast fitness of 0.809. Work on A21U C27G A43U yielded a yeast fitness of no more than 0.5. For A36U C60A A70U, the yeast fitness was no more than 0.5. In the case of C4A G52C C66U, the yeast fitness is reported as no more than 0.5. Work on A42U G68C yielded a yeast fitness of 0.664. In the case of G6A U26A A57C G67A A69U, the yeast fitness is reported as no more than 0.5. With A14G U28C C61U the yeast fitness was 0.577. With A14C A70C the yeast fitness was 0.684. A36U U54C showed a yeast fitness of 0.559. Variant C4A C29G has a yeast fitness of 0.618. With U3G G18A C60G the yeast fitness was 0.538. With A45U G50C the yeast fitness was 0.728. Variant C29G C55U G67C has a yeast fitness of no more than 0.5. In the case of C4G G51C, the yeast fitness is reported as 0.647. C30A A45U C49A G51A C62G gave a yeast fitness of no more than 0.5. For U19G C22U C30U C31U A40U G67A, the yeast fitness was no more than 0.5. With C11G U16A U47C the yeast fitness was 0.655. In the case of G9A A65G A70G, the yeast fitness is reported as 0.595. Variant C24G A36C A65G A70C has a yeast fitness of no more than 0.5. Work on C4A A37C A70U yielded a yeast fitness of no more than 0.5. C11A G18A G68A showed a yeast fitness of no more than 0.5. For C22A A40U A43C G48A A69U, the yeast fitness was no more than 0.5. With C11A A21C C31A the yeast fitness was 0.567. Work on A14C G50U yielded a yeast fitness of 0.708. For U2G C5A C55G A65C, the yeast fitness was no more than 0.5. With U3A C4G U8A G50A A57C A70U the yeast fitness was 0.548. U7G A14G A20G U35G A43G U59A gave a yeast fitness of no more than 0.5. In the case of A21U G39C, the yeast fitness is reported as 0.574. Work on U2C C24G C46U A70U yielded a yeast fitness of 0.537. In the case of C5G C11G C30U C31U A57G G63A, the yeast fitness is reported as no more than 0.5. Work on A45C U64C yielded a yeast fitness of 0.941. For G10C A20G C24U G38C A57C G63C, the yeast fitness was no more than 0.5. C5A C30A C31G A37U C55U A57C C61A gave a yeast fitness of 0.55. With A14G G17A the yeast fitness was 0.735. In the case of C22U A45G G58C, the yeast fitness is reported as 0.608. In the case of G6A A37C A65C A70C, the yeast fitness is reported as no more than 0.5. C4U C33G U47G gave a yeast fitness of 0.591. G48A A57G gave a yeast fitness of 0.972. Work on A14U C34U G39C yielded a yeast fitness of 0.56. In the case of G17A A21G, the yeast fitness is reported as 0.765. G12A G56C showed a yeast fitness of 0.764. In the case of G18A G41C U53A, the yeast fitness is reported as 0.557. U35G A43C showed a yeast fitness of 0.583. C33G A45U C46U showed a yeast fitness of no more than 0.5. Work on C4A C30U U59A yielded a yeast fitness of no more than 0.5. Variant C31U G63A A69C has a yeast fitness of 0.748. For A37U G67C, the yeast fitness was 0.619. C5U C31A C34A A36G showed a yeast fitness of no more than 0.5. U28A G48A C60G showed a yeast fitness of no more than 0.5. U19G G38C A70U gave a yeast fitness of 0.501. In the case of U28A C33G A43C G63A, the yeast fitness is reported as 0.524. In the case of G12A A21C, the yeast fitness is reported as 0.643. Variant G18A G44A G68A has a yeast fitness of no more than 0.5. Variant U2A G6A C11G A42U A65G C66G G68A has a yeast fitness of no more than 0.5. In the case of C5A G12C U47C, the yeast fitness is reported as no more than 0.5. With A14G A40C C60G the yeast fitness was 0.757. For G10A C33G A43G G58A G67A A69U, the yeast fitness was 0.543. Work on C5G G23A A69C yielded a yeast fitness of no more than 0.5. Variant A15U A20G G63C has a yeast fitness of 0.555. Work on U2A C5A C29U C62U A70U yielded a yeast fitness of no more than 0.5. Work on A20C C24U U47A G67C yielded a yeast fitness of no more than 0.5. Variant C24U C34U C46A G67A has a yeast fitness of no more than 0.5. Variant C4G A15G G23A C34G has a yeast fitness of 0.538. Work on U26A C27U C46G yielded a yeast fitness of 1. In the case of A15G U47G A69C, the yeast fitness is reported as no more than 0.5. With A42G A43U U54A the yeast fitness was no more than 0.5. U2C C5A G10C G12A G23A showed a yeast fitness of no more than 0.5. A15G C33G G39C gave a yeast fitness of no more than 0.5. Work on G9A C60G A70U yielded a yeast fitness of 0.584. With U8A A43C A65U the yeast fitness was no more than 0.5. G10A A20G A40C A42C gave a yeast fitness of no more than 0.5. G39A U53A gave a yeast fitness of 0.596. G10A A43G showed a yeast fitness of 0.65. With G17C U64A the yeast fitness was 0.662. U2C C24U U26A U28G U54G showed a yeast fitness of no more than 0.5. Variant G12A C27G A40G has a yeast fitness of no more than 0.5. For A36G A57C A65U, the yeast fitness was no more than 0.5. C31U C34A A36G G38C A69U gave a yeast fitness of no more than 0.5. C11U U28A C29U showed a yeast fitness of 0.93. With C60U C61U the yeast fitness was 0.717. Variant C4A G25C has a yeast fitness of 0.833. Work on C31U A37C A43U G50C A57G yielded a yeast fitness of 0.586. In the case of U2A G50C A57G, the yeast fitness is reported as no more than 0.5. Work on U19G U32C G52A G58C yielded a yeast fitness of no more than 0.5. A20U A65G gave a yeast fitness of 0.986.
